# Changes are numbered by the printed parent chain. Names and notes keep the numbering of the source. “Also recorded” adds a separate entry of the source. Like-named read-outs stand apart in the source and are kept apart here.
# B1: NP4: NO-carrying heme protein from the salivary glands of Rhodnius prolixus, recombinant, N-terminus ACTK... (protein)
# chain: ACTKNAIAQTGFNKDKYFNGDVWYVTDYLDLEPDDVPKRYCAALAAGTASGKLKEALYHYDPKTQDTFYDVSELQVESLGKYTANFKKVDKNGNVKVAVTAGNYYTFTVMYADDSSALIHTCLHKGNKDLGDLYAVLNRNKDAAAGDKVKSAVSAATLEFSKFISTKENNCAYDNDSLKSLLTK
# B2: D30N (protein)
# chain: B1 chain with D30N
# B3: K38A (protein)
# chain: B1 chain with K38A
# B4: R39A (protein)
# chain: B1 chain with R39A
# B5: K125A (protein)
# chain: B1 chain with K125A
# B6: D30A (protein)
# chain: B1 chain with D30A
# B7: NP4 apoprotein: NP4 without heme (protein)
# chain: B1 chain
# B8: Hm complex: NP4 with histamine bound to the heme iron (protein)
# chain: B1 chain
# B9: NP4-ImH: NP4 with imidazole bound (protein)
# chain: B1 chain
# B10: K125E (protein)
# chain: B1 chain with K125E
# B11: NP4-NO: NP4 with nitric oxide bound to the heme (protein)
# chain: B1 chain
# B12: A1K: site-directed mutant of NP4, M0 present (N-terminus MKCTK...) (protein)
# chain: MKCTKNAIAQTGFNKDKYFNGDVWYVTDYLDLEPDDVPKRYCAALAAGTASGKLKEALYHYDPKTQDTFYDVSELQVESLGKYTANFKKVDKNGNVKVAVTAGNYYTFTVMYADDSSALIHTCLHKGNKDLGDLYAVLNRNKDAAAGDKVKSAVSAATLEFSKFISTKENNCAYDNDSLKSLLTK
# B13: (M0)NP1: recombinant NP1 retaining methionine M0 at the N-terminus (MKCTK...) (protein)
# chain: MKCTKNALAQTGFNKDKYFNGDVWYVTDYLDLEPDDVPKRYCAALAAGTASGKLKEALYHYDPKTQDTFYDVSELQEESPGKYTANFKKVEKNGNVKVDVTSGNYYTFTVMYADDSSALIHTCLHKGNKDLGDLYAVLNRNKDTNAGDKVKGAVTAASLKFSDFISTKDNKCEYDNVSLKSLLTK
# B14: NP1(K1A) (protein)
# chain: ACTKNALAQTGFNKDKYFNGDVWYVTDYLDLEPDDVPKRYCAALAAGTASGKLKEALYHYDPKTQDTFYDVSELQEESPGKYTANFKKVEKNGNVKVDVTSGNYYTFTVMYADDSSALIHTCLHKGNKDLGDLYAVLNRNKDTNAGDKVKGAVTAASLKFSDFISTKDNKCEYDNVSLKSLLTK
# B15: (M0)NP1sym: (M0)NP1 containing the symmetrical heme, 2,4-dimethyldeuterohemin (protein, UniProt Q26239 24-207, looked up)
# Nitrophorin-1: B14 chain with A1K
# modifications: Met0; 2,4-dimethyldeuterohemin heme
# B16: native N-terminal NP1: NP1 expressed with a leader sequence, giving the native N-terminus KCTK... (protein)
# chain: B14 chain with A1K
# modifications: left off: His6, C-terminal, kept
# B17: Nat. N-term NP1 ^c: native N-terminal NP1 (N-terminus KC...) (protein, UniProt Q26239 24-207, looked up)
# Nitrophorin-1: B14 chain with A1K
# Legend:
# [1] = Stopped-flow kinetics of release of NO from the nitrophorins; type: binding, Rhodnius prolixus; details: for NO Kd (NO dissociation): 5–10 μM in 100 mM sodium phosphate buffer
# Summary of the method: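 Stopped-flow measurement of NO release from NO-bound nitrophorins with native or M0-bearing N-termini. Dissociation Kd obtained at pH 5.0 and 7.5 in dilute solution, 5–10 μM protein in 100 mM sodium phosphate buffer.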
# [2] = Size-exclusion FPLC retention of nitrophorins, mutants and ligand complexes; type: physicochemical, Rhodnius prolixus; details: for dimer formation: under any conditions / at any pH
# Summary of the method: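 Analytical run on Superdex75 at 4 °C in 100 mM sodium acetate, NaCl added to 220 mM total ionic strength. Protein at 1 mM was run at pH 5.0, 5.25, 5.5 and 5.75. Separately, protein from 1 to 0.025 mM was run at pH 5.0. Elution position compared with molecular weight standards.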
# [3] = type: physicochemical, Rhodnius prolixus; details: for state of the dimer: pH 7.3
# Summary of the method: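 Recombinant nitrophorin refolded from inclusion bodies, reconstituted with excess hemin at pH 7.5, then purified by size-exclusion at pH 5.0. ¹H{¹⁵N} HSQC spectra recorded across pH: 0.2 mM protein at pH 5.0, 5.5 and 6.0; 0.8 mM at pH 6.5. pH 6.5 peaks assigned from pH 7.3 assignments, following cross-peaks through intermediate spectra. NO-bound sample run at 3.7 mM and after dilution to 0.88 mM.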
# [4] = cited from earlier work
# [5] = column pH 7.5, measured at pH 8.0 rather than pH 7.5 (footnote a)
molecule,measurement,setting,value
B1,"Kd for the loss of NO from NP4, times that from NP1",[1]; pH 5.0,0.6
same,NO Kd (NO dissociation),[1]; pH 5.0,0.020 ± 0.003 s^–1
same,"Kd for the loss of NO from NP4, times that of NP1",[1]; pH 7.5,1.4
same,NO Kd (NO dissociation),[1]; pH 7.5,1.60 ± 0.11 s^–1
same,monomer or dimer on the size-exclusion column,"[2]; pH 5.0, 1 mM",pure dimer
same,monomer or dimer on the size-exclusion column,"[2]; pH 5.0, serial dilution to 0.025 mM",fairly pure monomer
same,monomer in 1H{15N} HSQC spectrum,"[3]; pH 5.0, 0.2 mM",some monomer present
same,oligomeric state in solution,"[3]; pH 5.6, 0.5 mM, absence of NO",mainly monomeric
same,dimer in 1H{15N} HSQC spectrum,"[3]; pH 6.5, 0.8 mM",not detectable
same,state of the dimer,"[3]; 3.7 mM, absence of NO",completely dissociated to monomer
same,NO Kd (NO dissociation),[4]; [5],2.6 ± 0.1 ^a s^–1
same,NO Kd (NO dissociation),"[4]; pH 5.0, ref 17",0.14 ± 0.01 s^–1
B2,monomer or dimer on the size-exclusion column,[2]; pH 5.0,monomers
B3,monomer or dimer on the size-exclusion column,[2]; pH 5.0,dimers
B4,monomer or dimer on the size-exclusion column,[2]; pH 5.0,dimers
B5,monomer or dimer on the size-exclusion column,[2]; pH 5.0,dimers
B6,monomer or dimer on the size-exclusion column,[2]; pH 5.0,monomers
B7,monomer or dimer on the size-exclusion column,[2]; pH 5.0,monomeric
B8,monomer or dimer on the size-exclusion column,"[2]; all pH values, including those below 6.0",monomer
same,monomer or dimer on the size-exclusion column,[2]; pH 5.0,monomer
B9,monomer or dimer on the size-exclusion column,[2]; pH 5.0,dimers
B10,monomer or dimer on the size-exclusion column,[2]; pH 5.0,dimers
B11,monomer or dimer on the size-exclusion column,[2]; pH 5.0,dimer
same,state of the dimer,"[3]; 0.88 mM, NO bound",still highly dimerized
B12,monomer or dimer on the size-exclusion column,[2]; pH 5.0,monomer
B13,NO Kd (NO dissociation),[1]; pH 5.0,0.426 ± 0.005 s^–1
same,NO Kd (NO dissociation),[1]; pH 7.5,2.32 ± 0.07 s^–1
same,monomer or dimer on the size-exclusion column,[2]; pH 5.0,not a dimer
same,dimer formation,[2],do not form dimers
same,dimer formation,[2]; listed as recombinant NP1,not a dimer at any pH
same,NO Kd (NO dissociation),[4]; [5],2.2 ± 0.01 ^a s^–1
same,NO Kd (NO dissociation),"[4]; pH 5.0, ref 17",0.20 ± 0.01 s^–1
B14,monomer or dimer on the size-exclusion column,[2]; pH 5.0,broad peak that encompasses the retention times expected for a dimer and a monomer
same,monomer or dimer on the size-exclusion column,"[2]; pH 5.0, NO added / bound","form dimers; also recorded: two peaks, the first of which is the dimer"
B15,NO Kd (NO dissociation),[1]; pH 5.0,0.218 ± 0.004 s^–1
same,NO Kd (NO dissociation),[1]; pH 7.5,2.66 ± 0.27 s^–1
B16,monomer or dimer on the size-exclusion column,"[2]; pH 5.0, NO added / bound",form dimers
B17,NO Kd (NO dissociation),[1]; pH 5.0,0.032 ± 0.011 s^–1
same,NO Kd (NO dissociation),[1]; pH 7.5,1.11 ± 0.04 s^–1

# From paper PMC4303305 (Biochemistry, 2014)
